Measurements as given in ChEMBL document CHEMBL1127500, “Structure-activity studies of benzimidazole-based DNA-cleaving agents. Comparison of benzimidazole, pyrrolobenzimidazole, and tetrahydropyridobenzimidazole analogues” (1994).

Experiments:
Type in all cases: functional
[1] = test system: LOX IMVI; experiment: Antitumor activity against LOX IMV cell line; conditions: Homo sapiens, read-out: Log LC50 (the source's name) (converted)
How it was run: (§1)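 Drugs were screened against a panel of up to 60 human cancer cell lines. The end-point was LC50, the drug concentration lethal to 50% of the cancer cells. Values were expressed as log LC50 and plotted as mean graphs centred on the log of the panel-mean LC50. Bars to the right mark lines with lower log LC50 than the mean.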

[2] = Mean log10 LC50 was determined
How it was run: (§2)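 Screened against a panel of up to 60 human cancer cell lines. Read-out is LC50, the drug concentration lethal to 50% of the cells, expressed as log LC50. The mean log LC50 across the screened lines is the centre line of the mean graph. Each line's deviation from that mean is shown as a bar.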

[3] = test system: Malme-3M; experiment: Antitumor activity against MALME-3M cell line; conditions: Homo sapiens; how it was run: as §1
[4] = test system: SK-MEL-5; experiment: Antitumor activity against SK-MEL-5 cell line; conditions: Homo sapiens; how it was run: as §2

For `CC(=O)OC1CCn2c1nc1c2C(=O)C(C)=C(N2CC2)C1=O` (centres undefined), which CC50 [1] is on record?
Its CC50 is under 10 nM.

And the Mean log LC50 [2]?
Its Mean log LC50 is -6.61.

What about the LC50 [3] of the same molecule?
Its LC50 is 55 nM.

And the LC50 [4]?
The LC50 was under 10 nM.
